As a reminder, the IC50 is the concentration that inhibits the measured activity by half. A low value points to higher potency.

We go through three compounds from ChEMBL document CHEMBL1150284, “Synthesis, characterization, and metabolic stability of porphyrin-peptide conjugates bearing bifunctional signaling sequences” (J Med Chem, 2008).

The subject of series [1] is HEp-2. The experiment in a line: Phototoxicity against human HEp2 cells on exposure of 1 J/cm'2 light. The conditions noted are these: HEp-2, light or radiation study. It is filed as functional, cell-based. A digest of the protocol: (§1)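 HEp2 cells plated as for dark assay, loaded with 0, 0.625, 1.25, 2.5, 5, 10 µM conjugate; medium swapped for one with 50 mM HEPES pH 7.4, cells on ice irradiated 20 min by 100 W halogen lamp through 610 nm long-pass filter and water IR filter (~1 J/cm2). Overnight incubation, then Cell Titer Blue viability read as in dark assay.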

Series [2] can be described thus: Stability at pH 7.4 after 24 hrs. In kind it is physicochemical. The settings on record: buffer, pH 7.4, 24 h. In short, it runs like this: (§2)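 Nonenzymatic hydrolysis: 100 µM conjugate in 50 mM PBS pH 7.4 or 50 mM acetate buffer pH 5.0, 37 °C for 24 h; products identified by MALDI-TOF MS with CCA matrix.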
Series [3] deals with HEp-2. The series is described as follows: Cytotoxicity against human HEp2 cells in dark. In kind it is functional, cell-based. In short, it runs like this:
(§3)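 HEp2 cells (DMEM/Advanced MEM 50:50, 5% FBS) plated 10000/well, 36–48 h attachment; exposed to rising conjugate concentrations up to 100 µM overnight in dark. Viability by Cell Titer Blue fluorescence 520/584 nm, normalized to untreated (100%) and 0.2% saponin-treated (0%) cells.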

Series [4] can be described thus: Drug uptake in human HEp2 cells at 10 uM. It is filed as ADME, cell-based. The conditions noted are these: hep-2, 10 µM, TDE = time-dependent effect. A digest of the protocol: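 HEp2 cells seeded 10000/well, grown 36 h, then given 10 µM conjugate (diluted from 10 mM water stock) for 0, 1, 2, 4, 8, 24 h. After PBS wash, lysis in 0.25% Triton X-100/PBS; conjugate read by fluorescence 440/650 nm, cell number by CyQuant.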

Series [5] can be described thus: Stability at pH 5.0 after 24 hrs. In kind it is physicochemical. The settings on record: buffer, pH 5, 24 h. A digest of the protocol: as §2
Series [6] has as its system HEp-2. The series is described as follows: Phototoxicity against human HEp2 cells on exposure of 1 J/cm'2 light up to 10 uM. In kind it is functional, cell-based. A digest of the protocol:
as §1

Series [7] relates to HEp-2. The series is described as follows: Cytotoxicity against human HEp2 cells in dark up to 100 uM. It is filed as functional, cell-based. In short, it runs like this: as §3

Numbered stars: 1 amine (or outer) side, 2 acyl side, 3 side chain; on linkers, the order of the positions; unused ones are H or OH. Square brackets hold non-standard residues; d marks the D form. Peptide text beside a SMILES is read from it. * marks the point of attachment. X1 = O=C(COCC(=O)*)Nc1ccc(-c2c3nc(c(-c4ccccc4)c4ccc([nH]4)c(-c4ccccc4)c4nc(c(-c5ccccc5)c5ccc2[nH]5)C=C4)C=C3)cc1; NH(CH2CH2O)6CH2CO = O=C(COCCOCCOCCOCCOCCOCCN[*:1])[*:2]

Regarding `CC(C)[C@H](NC(=O)[C@H](CCCCN)NC(=O)[C@H](CCCNC(=N)N)NC(=O)[C@H](CCCCN)NC(=O)[C@H](CCCCN)NC(=O)[C@H](CCCCN)NC(=O)[C@@H]1CCCN1C(=O)[C@@H]1CCCN1C(=O)[C@H](C)NC(=O)COCCOCCOCCOCCOCCOCCNC(=O)COCC(=O)Nc1ccc(-c2c3nc(c(-c4ccccc4)c4ccc([nH]4)c(-c4ccccc4)c4nc(c(-c5ccccc5)c5ccc2[nH]5)C=C4)C=C3)cc1)C(=O)N[C@@H](CCC(=O)O)C(=O)N[C@@H](CC(=O)O)C(=O)N1CCC[C@H]1C(=O)N[C@@H](CCCNC(=N)N)C(=O)N[C@@H](CCCCN)C(=O)N[C@@H](CCCCN)C(=O)N[C@@H](CCCNC(=N)N)C(=O)N[C@@H](CCCNC(=N)N)C(=O)N[C@@H](CCC(N)=O)C(=O)N[C@@H](CCCNC(=N)N)C(=O)N[C@@H](CCCNC(=N)N)C(=O)N[C@@H](CCCNC(=N)N)C(=O)N1CCC[C@H]1C(=O)N1CCC[C@H]1C(=O)N[C@@H](CCC(N)=O)C(=O)NCC(=O)O` (X1-[NH(CH2CH2O)6CH2CO]APPKKKRKVEDPRKKRRQRRRPPQG-OH), the IC50 in the series on HEp-2 [1] was 7.5 µM; in the series with HEp-2 [3], 34 µM. Further, the Stability result in series [2] and in series [5] was “Stable” throughout. For the same compound, in series [4], the Activity result is given as “tde”.
In the case of `CSCC[C@H](NC(=O)COCCOCCOCCOCCOCCOCCNC(=O)COCC(=O)Nc1ccc(-c2c3nc(c(-c4ccccc4)c4ccc([nH]4)c(-c4ccccc4)c4nc(c(-c5ccccc5)c5ccc2[nH]5)C=C4)C=C3)cc1)C(=O)NCC(=O)N[C@@H](CC(C)C)C(=O)NCC(=O)N[C@@H](CC(C)C)C(=O)N[C@@H](Cc1cnc[nH]1)C(=O)N[C@@H](CC(C)C)C(=O)N[C@@H](CC(C)C)C(=O)N[C@H](C(=O)N[C@@H](CC(C)C)C(=O)N[C@@H](C)C(=O)N[C@@H](C)C(=O)N[C@@H](C)C(=O)N[C@@H](CC(C)C)C(=O)N[C@@H](CCC(N)=O)C(=O)NCC(=O)N[C@@H](C)C(=O)N[C@@H](Cc1c[nH]c2ccccc12)C(=O)N[C@@H](CO)C(=O)N[C@@H](CCC(N)=O)C(=O)N[C@@H](C)C(=O)N1CCC[C@H]1C(=O)N1CCC[C@H]1C(=O)N[C@@H](CCCCN)C(=O)N[C@@H](CCCCN)C(=O)N[C@@H](CCCCN)C(=O)N[C@@H](CCCNC(=N)N)C(=O)N[C@@H](CCCCN)C(=O)N[C@H](C(=O)NCC(=O)O)C(C)C)C(C)C` (X1-[NH(CH2CH2O)6CH2CO]MGLGLHLLVLAAALQGAWSQAPPKKKRKVG-OH), the Stability entry in series [2] and in series [5] was “Stable” each time. The Activity result in series [4] was “tde”; in the series with HEp-2 [6], “Not toxic”; in the series on HEp-2 [7] it was “Not toxic”.
As to `CC[C@H](C)[C@H](NC(=O)[C@H](CCCCN)NC(=O)[C@@H](NC(=O)[C@H](CCC(N)=O)NC(=O)[C@H](CCCNC(=N)N)NC(=O)COCCOCCOCCOCCOCCOCCNC(=O)COCC(=O)Nc1ccc(-c2c3nc(c(-c4ccccc4)c4ccc([nH]4)c(-c4ccccc4)c4nc(c(-c5ccccc5)c5ccc2[nH]5)C=C4)C=C3)cc1)[C@@H](C)CC)C(=O)N[C@@H](Cc1c[nH]c2ccccc12)C(=O)N[C@@H](Cc1ccccc1)C(=O)N[C@@H](CCC(N)=O)C(=O)N[C@@H](CC(N)=O)C(=O)N[C@@H](CCCNC(=N)N)C(=O)N[C@@H](CCCNC(=N)N)C(=O)N[C@@H](CCSC)C(=O)N[C@@H](CCCCN)C(=O)N[C@@H](Cc1c[nH]c2ccccc12)C(=O)N[C@@H](CCCCN)C(=O)N[C@@H](CCCCN)C(=O)N[C@@H](C)C(=O)N1CCC[C@H]1C(=O)N1CCC[C@H]1C(=O)N[C@@H](CCCCN)C(=O)N[C@@H](CCCCN)C(=O)N[C@@H](CCCCN)C(=O)N[C@@H](CCCNC(=N)N)C(=O)N[C@@H](CCCCN)C(=O)N[C@H](C(=O)NCC(=O)O)C(C)C` (X1-[NH(CH2CH2O)6CH2CO]RQIKIWFQNRRMKWKKAPPKKKRKVG-OH), the IC50 in the series on HEp-2 [1] turned out to be 9.3 µM; in the series on HEp-2 [3] it was 53 µM. In addition, the Stability result in series [2] and in series [5] was “Stable” throughout. In addition, in series [4], the Activity entry is listed as “tde”.
